Screens from PubChem.
Rows were chosen to be rich in hits. Some 0.98% of all compounds tested hit in one or more screens of this group.
Statin myotox sup: suppressors of simvastatin-induced myotoxicity in C2C12 myotubes | ATP luminescence, 48 h; scaled: DMSO 0, geranylgeraniol control 100 | rescue of ATP level, % at 7.49 µM | actives 0.78% (n = 330,000);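 active = mean ATP rescue above about 67%, or every replicate alone reaching that limit, limit read from the data, passing the limit was not always enough; inconclusive = no clear call, values can overlap the other calls; inactive = mean under the limit and some replicate under it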;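 also: myotubes were challenged with 10 µM simvastatin during compound exposure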
PGC1a acetyl inh: PGC1a acetylation modulation, inhibitor mode; U2OS PGC1a acetylation, AlphaScreen anti-acetyl-lysine; with virally co-expressed GCN5 acetyltransferase; inhibition, % at 15.6 µM; actives 0.17% (n = 350,000); AID 651687;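 active = every replicate shows inhibition of at least 40%; inconclusive = mean inhibition at least 40% but some replicate below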
S100A4 MyoIIA: inhibitors of human S100A4 binding to myosin IIA peptide; P26447; S100A4/TAMRA-MyoIIA peptide fluorescence polarization; inhibition, % at 10.7 µM; actives 0.14% (n = 360,000); AID 652163;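 active = mean inhibition of at least 70% across replicates, with every replicate also reaching that level; inconclusive = mean inhibition reaches 70% but some replicates fall short; inactive = mean inhibition below 70%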
Target sequence (P26447 whole entry, looked up): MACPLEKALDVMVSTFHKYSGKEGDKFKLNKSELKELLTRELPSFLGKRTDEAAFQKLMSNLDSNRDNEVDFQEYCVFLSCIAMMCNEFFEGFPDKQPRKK
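System – human S100A4 monomer protein, biochemical binding assay · Buffer or medium – Calcium-containing HEPES buffer, pH 7.2 · Timing – 5 min between mix addition and reading · Also added – TAMRA-labelled myosin IIA heavy-chain peptide probe, 5 nM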
Rtt109 Vps75: C. albicans Rtt109 histone acetyltransferase inhibition | purified Rtt109/Vps75, ThioGlo CoA-SH fluorescence, 4 h | inhibition, % at 34.9 µM | actives 0.16% (n = 330,000) | AID 540336;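 active = inhibition of at least 50% in every replicate; inconclusive = best replicate reaches 50% inhibition but some replicates fall short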
Target sequence (Q5AAJ8 whole entry, looked up): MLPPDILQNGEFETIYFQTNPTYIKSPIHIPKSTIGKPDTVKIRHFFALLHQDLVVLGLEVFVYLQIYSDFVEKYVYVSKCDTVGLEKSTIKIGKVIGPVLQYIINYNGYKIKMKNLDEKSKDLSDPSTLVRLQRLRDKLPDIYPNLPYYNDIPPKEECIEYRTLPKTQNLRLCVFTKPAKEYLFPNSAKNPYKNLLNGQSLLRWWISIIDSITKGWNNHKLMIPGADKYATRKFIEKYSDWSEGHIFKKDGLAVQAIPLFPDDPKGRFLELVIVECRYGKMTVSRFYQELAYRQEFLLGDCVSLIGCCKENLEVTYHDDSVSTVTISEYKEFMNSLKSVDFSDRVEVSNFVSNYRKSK
ERAP1 inh: ERAP1 (human) enzyme inhibition | Q9NZ08 | recombinant ERAP1, Leu-AMC fluorescence, 60 min | actives 0.15% (n = 340,000) | inhibition, % at 10.7 µM;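 active = mean replicate inhibition of at least 30%, or all replicates individually reaching that 30% level; inactive = mean below 30% and not every replicate reaching it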
A number is an active result; 0 = inactive; ? = inconclusive; - = no result shown.

SMILES	Statin myotox sup	PGC1a acetyl inh	S100A4 MyoIIA	Rtt109 Vps75	ERAP1 inh
CC1(C)CCC(=O)N2CC[C@H]3c4cc5ccccc5nc4C[C@@H]1[C@H]32	99	0	0	0	0
C[C@@H]1CN([C@@H](C)CO)C(=O)c2cc(C#C[C@@H](C)O)cnc2O[C@H]1CN(C)C(=O)Cc1ccncc1	0	0	87	-	0
C[C@H](CO)N1C[C@H](C)[C@@H](CN(C)Cc2ccc(C(F)(F)F)cc2)OCCCC[C@H](C)Oc2ccc(NC(=O)c3ccccc3)cc2C1=O	-	0	0	-	0
COc1ccc(NC(=O)Nc2cccc3c2O[C@@H](CN(C)Cc2ccc(Cl)c(Cl)c2)[C@H](C)CN([C@H](C)CO)C3=O)cc1	-	0	-	-	-
COc1ccccc1NC(=O)/C=C1\SCC(=O)N1C	-	93	0	0	0
C[C@H]1CN([C@@H](C)CO)C(=O)c2cc(NC(=O)Nc3ccc(C(F)(F)F)cc3)ccc2O[C@@H]1CN(C)C(=O)Nc1ccc2c(c1)OCO2	0	0	0	-	0
O=C(Nc1ccc2c(c1)[C@@H]1C[C@@H](CC(=O)N3CCOCC3)O[C@H](CO)[C@@H]1O2)NC1CCCC1	0	0	0	-	0
CCC(=O)N(C)C[C@@H]1Oc2ncc(C#CCc3ccccc3)cc2C(=O)N([C@H](C)CO)C[C@@H]1C	0	101	0	-	0
CCOCCOC(=O)C(C)Oc1ccc(Oc2nc(Cl)ccc2Cl)cc1 (stereo not drawn)	-	88	0	0	0
O=C(C[C@H]1CC[C@H]2[C@@H](COC[C@@H](O)CN2C(=O)c2ccccc2)O1)Nc1ccccc1	0	0	0	-	0
CC(=O)OCCCNc1cc(Sc2nc3ccccc3s2)c2nonc2c1[N+](=O)[O-]	0	0	-	0	-
O=c1[nH]c(=O)c2[nH]c(=S)[nH]c2[nH]1	0	60	0	0	50
C#CCOCCOCCOCCNc1nc(N2CCN(C(=O)CCCCCCCCCCNC(=O)Cn3cc(CCCCCN)nn3)CC2)nc(N2CCN(C(=O)CCCCCCCCCCNC(=O)[C@@H]([C@H](C)O)n3cc(C)nn3)CC2)n1	0	0	-	?	-
c1ccc(C(c2ccccc2)N2CCN(Cc3nnnn3C3CCCC3)CC2)cc1	77.1	0	-	0	-
CCN1CCN(CCCNC(=O)c2cc3c(s2)-c2ccccc2OC3)CC1	0	-	0	0	54.0
Cn1c(SCc2nc(-c3ccccc3)no2)nnc1-c1cccs1	0	-	-	0	-
CO[C@H]1CN(C)C(=O)c2cc(NC(=O)Nc3ccccc3F)ccc2OC[C@@H](C)N(CC2CC2)C[C@@H]1C	0	0	0	-	0
CNC(=O)c1ccsc1NC(=O)c1ccc(S(=O)(=O)N2CCCc3ccccc32)cc1	76.2	0	0	0	0
CC(C)C[C@H]1CN([C@@H](Cc2ccc(O)cc2)CN2CCC[C@@H]2CN2C(=S)NC[C@@H]2Cc2ccccc2)C(=S)N1CC1CCCCCC1	0	0	0	-	-
COc1ccc(/C=N/Nc2nncn2N)cc1Br	0	68.6	0	0	0
COc1ccc2c(c1)C(C)=CC(C)(C)N2S(=O)(=O)c1ccc(C)cc1	0	0	0	0	0
CCCSC1=C(C#N)C(c2ccccc2C)CC(=O)N1 (stereo not drawn)	134	0	-	0	-
COc1cc(NC(=O)Cc2cccs2)ccc1-n1cnnn1	94	0	-	0	-
Cc1ccc(-c2nc3ccccc3[nH]2)cc1NC(=O)c1ccco1	116.0	0	-	0	-
CCC(=O)Nc1cc(SCCO)cc([N+](=O)[O-])c1	0	0	-	0	-
SMILES	Statin myotox sup	PGC1a acetyl inh	S100A4 MyoIIA	Rtt109 Vps75	ERAP1 inh
N#Cc1c2n(c3c(=O)n(Cc4ccc(Cl)cc4)cnc13)CCCCC2	95	0	-	0	-
CO[C@@H]1CN(C)C(=O)c2ccc(NC(=O)Nc3ccccc3F)cc2OC[C@@H](C)N(Cc2ccccc2F)C[C@H]1C	0	0	0	-	0
COc1ccc(NC(=O)Nc2cccc3c2O[C@@H](CN(C)Cc2ccc(C(F)(F)F)cc2)[C@@H](C)CN([C@@H](C)CO)C3=O)cc1	0	0	0	-	0
COC(=O)c1ccc2nc3c(cc2c1)[C@@H]1CCN2C(=O)CCC[C@H](C3)[C@H]12	0	0	0	0	0
O=C(Nc1ccc2c(c1)OCO2)N[C@@H]1CC[C@H](CC(=O)N2CCN(c3ccccc3)CC2)O[C@H]1CO	0	0	0	-	0
Cc1ccc(NC(=O)COc2ccc(/C=C3/SC(=Nc4ccccc4)N(Cc4cccnc4)C3=O)cc2)cc1	80	0	-	0	-
Cc1ccc(C(=O)Nc2ccc(Br)cc2)cc1S(=O)(=O)Nc1ccccn1	-	-	-	0	-
CCOc1ccc(C(=O)C(CN2CCOCC2)c2ccccc2)cc1 (stereo not drawn)	92	0	-	0	-
O=C1c2ccccc2C(=O)N1CCc1nc2ccccc2c(=O)n1CCCn1ccnc1	95	0	-	0	-
